From PMC6170741 (Investigational new drugs, 2018)

Assays:
[1] = tested on: patients with solid tumors; assay: Phase I safety and tolerability; assay type: in vivo
[2] = tested on: patients with solid tumors; assay: Clinical activity; assay type: in vivo, human
[3] = biological target: AKT3; conditions: read-out: AKT3 Ki*; cited from earlier work
[4] = biological target: AKT1; conditions: read-out: AKT1 Ki*; cited from earlier work
[5] = Single dose plasma pharmacokinetics in patients; assay type: in vivo, human; conditions: for Tmax: human, plasma, po, across all doses and regimens
Outline: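 Fasted patients took one oral capsule dose (Cycle 0) before repeat dosing began. Drug was quantified by liquid-liquid extraction and HPLC-MS/MS (range 1–1000 ng/mL; LLOQ 1.00 ng/mL). Non-compartmental analysis gave AUC(0–24) and Cmax, and variability was expressed as CV%.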

[6] = Repeat dose plasma pharmacokinetics in patients; assay type: in vivo, human
Outline: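 Fasted patients took oral capsules once daily. Steady-state plasma was sampled up to 24 h post-dose on day 8 (10 and 20 mg cohorts), day 15 (40–150 mg cohorts), day 7 (7-on/7-off) or day 22 (t.i.w.). Dose-reduced patients were sampled at the new dose. Drug was measured by liquid-liquid extraction and HPLC-MS/MS (validated 1–1000 ng/mL; LLOQ 1.00 ng/mL). Parameters were derived non-compartmentally.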

[7] = tested on: blood glucose and insulin levels; assay: Pharmacodynamics: insulin after standardized meal, 1,5-anhydroglucitol; assay type: in vivo, human
[8] = any cause, all cohorts, N = 77, CTCAE v3.0
[9] = 75 mg, continuous daily regimen
[10] = repeat dose, 75 mg, continuous daily regimen

Cn1ncc(Cl)c1-c1cc(C(=O)N[C@H](CN)Cc2ccc(F)c(F)c2)oc1Cl [GSK2141795]
DLTs ([1]; 75 mg qd 7-on/7-off cohort): No DLTs | DLTs ([1]; 75 mg t.i.w. cohort): No DLTs | DLTs ([1]; 100 mg qd 7-on/7-off cohort): Two DLTs, grade 3 hyperglycemia and grade 3 rash | DLTs ([1]; 100 mg qd cohort (exceeded the MTD)): two DLTs, including grade 1 stomatitis that did not resolve, leading to a treatment delay of >14 days, as well as grade 4 hypoglycemia | DLTs ([1]; 100 mg t.i.w. cohort): No DLTs | DLTs ([1]; 150 mg qd cohort (exceeded the MTD)): two DLTs of grade 3 hyperglycemia | maximum tolerated dose (MTD) ([1]; 7-on/7-off schedule): 75 mg | hyperglycemia, patients ([1]; all cohorts): 22% | rash, patients ([1]; all cohorts): 22% | patients with DLTs ([1]; all cohorts, cycle 1): 7 patients | Abdominal pain, Grade 1 [1, 8]: 13 (17) n (%) | Abdominal pain, Grade 2 [1, 8]: 4 (5) n (%) | Abdominal pain, Grade 3 [1, 8]: 3 (4) n (%) | Abdominal pain, Grade 4 [1, 8]: 0 n (%) | Abdominal pain, Total [1, 8]: 20 (26) n (%) | Back pain, Grade 1 [1, 8]: 11 (14) n (%) | Back pain, Grade 2 [1, 8]: 3 (4) n (%) | Back pain, Grade 3 [1, 8]: 1 (1) n (%) | Back pain, Grade 4 [1, 8]: 0 n (%) | Back pain, Total [1, 8]: 15 (19) n (%) | Constipation, Grade 1 [1, 8]: 14 (18) n (%) | Constipation, Grade 2 [1, 8]: 3 (4) n (%) | Constipation, Grade 3 [1, 8]: 0 n (%) | Constipation, Grade 4 [1, 8]: 0 n (%) | Constipation, Total [1, 8]: 17 (22) n (%) | Cough, Grade 1 [1, 8]: 9 (12) n (%) | Cough, Grade 2 [1, 8]: 0 n (%) | Cough, Grade 3 [1, 8]: 0 n (%) | Cough, Grade 4 [1, 8]: 0 n (%) | Cough, Total [1, 8]: 9 (12) n (%) | Decreased appetite, Grade 1 [1, 8]: 23 (30) n (%) | Decreased appetite, Grade 2 [1, 8]: 6 (8) n (%) | Decreased appetite, Grade 3 [1, 8]: 0 n (%) | Decreased appetite, Grade 4 [1, 8]: 1 (1) n (%) | Decreased appetite, Total [1, 8]: 30 (39) n (%) | Diarrhea, Grade 1 [1, 8]: 33 (43) n (%) | Diarrhea, Grade 2 [1, 8]: 13 (17) n (%) | Diarrhea, Grade 3 [1, 8]: 3 (4) n (%) | Diarrhea, Grade 4 [1, 8]: 0 n (%) | Diarrhea, Total [1, 8]: 49 (64) n (%) | Dizziness, Grade 1 [1, 8]: 12 (16) n (%) | Dizziness, Grade 2 [1, 8]: 0 n (%) | Dizziness, Grade 3 [1, 8]: 0 n (%) | Dizziness, Grade 4 [1, 8]: 0 n (%) | Dizziness, Total [1, 8]: 12 (16) n (%) | Dysgeusia, Grade 1 [1, 8]: 7 (9) n (%) | Dysgeusia, Grade 2 [1, 8]: 1 (1) n (%) | Dysgeusia, Grade 3 [1, 8]: 0 n (%) | Dysgeusia, Grade 4 [1, 8]: 0 n (%) | Dysgeusia, Total [1, 8]: 8 (10) n (%) | Dyspnea, Grade 1 [1, 8]: 10 (13) n (%) | Dyspnea, Grade 2 [1, 8]: 3 (4) n (%) | Dyspnea, Grade 3 [1, 8]: 2 (3) n (%) | Dyspnea, Grade 4 [1, 8]: 0 n (%) | Dyspnea, Total [1, 8]: 15 (19) n (%) | Fatigue, Grade 1 [1, 8]: 21 (27) n (%) | Fatigue, Grade 2 [1, 8]: 16 (21) n (%) | Fatigue, Grade 3 [1, 8]: 0 n (%) | Fatigue, Grade 4 [1, 8]: 1 (1) n (%) | Fatigue, Total [1, 8]: 38 (49) n (%) | Headache, Grade 1 [1, 8]: 7 (9) n (%) | Headache, Grade 2 [1, 8]: 0 n (%) | Headache, Grade 3 [1, 8]: 1 (1) n (%) | Headache, Grade 4 [1, 8]: 1 (1) n (%) | Headache, Total [1, 8]: 9 (12) n (%) | Hyperglycemia, Grade 1 [1, 8]: 2 (3) n (%) | Hyperglycemia, Grade 2 [1, 8]: 9 (12) n (%) | Hyperglycemia, Grade 3 [1, 8]: 5 (6) n (%) | Hyperglycemia, Grade 4 [1, 8]: 1 (1) n (%) | Hyperglycemia, Total [1, 8]: 17 (22) n (%) | Mucosal inflammation, Grade 1 [1, 8]: 7 (9) n (%) | Mucosal inflammation, Grade 2 [1, 8]: 1 (1) n (%) | Mucosal inflammation, Grade 3 [1, 8]: 0 n (%) | Mucosal inflammation, Grade 4 [1, 8]: 0 n (%) | Mucosal inflammation, Total [1, 8]: 8 (10) n (%) | Nausea, Grade 1 [1, 8]: 42 (55) n (%) | Nausea, Grade 2 [1, 8]: 4 (5) n (%) | Nausea, Grade 3 [1, 8]: 1 (1) n (%) | Nausea, Grade 4 [1, 8]: 0 n (%) | Nausea, Total [1, 8]: 47 (61) n (%) | Peripheral edema, Grade 1 [1, 8]: 9 (12) n (%) | Peripheral edema, Grade 2 [1, 8]: 0 n (%) | Peripheral edema, Grade 3 [1, 8]: 0 n (%) | Peripheral edema, Grade 4 [1, 8]: 0 n (%) | Peripheral edema, Total [1, 8]: 9 (12) n (%) | Pyrexia, Grade 1 [1, 8]: 10 (13) n (%) | Pyrexia, Grade 2 [1, 8]: 2 (3) n (%) | Pyrexia, Grade 3 [1, 8]: 0 n (%) | Pyrexia, Grade 4 [1, 8]: 0 n (%) | Pyrexia, Total [1, 8]: 12 (16) n (%) | Rash, Grade 1 [1, 8]: 8 (10) n (%) | Rash, Grade 2 [1, 8]: 8 (10) n (%) | Rash, Grade 3 [1, 8]: 1 (1) n (%) | Rash, Grade 4 [1, 8]: 0 n (%) | Rash, Total [1, 8]: 17 (22) n (%) | Urinary tract infection, Grade 1 [1, 8]: 6 (8) n (%) | Urinary tract infection, Grade 2 [1, 8]: 6 (8) n (%) | Urinary tract infection, Grade 3 [1, 8]: 0 n (%) | Urinary tract infection, Grade 4 [1, 8]: 0 n (%) | Urinary tract infection, Total [1, 8]: 12 (16) n (%) | Vomiting, Grade 1 [1, 8]: 29 (38) n (%) | Vomiting, Grade 2 [1, 8]: 3 (4) n (%) | Vomiting, Grade 3 [1, 8]: 1 (1) n (%) | Vomiting, Grade 4 [1, 8]: 0 n (%) | Vomiting, Total [1, 8]: 33 (43) n (%) | Weight decreased, Grade 1 [1, 8]: 12 (16) n (%) | Weight decreased, Grade 2 [1, 8]: 5 (6) n (%) | Weight decreased, Grade 3 [1, 8]: 0 n (%) | Weight decreased, Grade 4 [1, 8]: 0 n (%) | Weight decreased, Total [1, 8]: 17 (22) n (%) | dose reductions for diarrhea ([1]; at the RP2D): 2 patients | dose reductions for rash ([1]; at the RP2D): 3 patients | grade 3 hyperglycemia ([1]; at the RP2D (75 mg qd), % of patients): 4% | patients withdrawn as a result of an AE ([1]; of 77 enrolled (17%), at study completion): 13 patients | recommended phase II dose (RP2D) ([1]; once-daily dosing, oral): 75 mg | maximum tolerated dose (MTD) ([1]; qd dosing): 75 mg | endometrial cancer patients with stable disease (SD) on therapy for more than 6 months ([2]; 75 mg qd): 4 patients | prostate cancer patients with stable disease (SD) on therapy for more than 6 months ([2]; 75 mg qd): 3 patients | partial responses (PRs) ([2]; RP2D 75 mg qd): two partial responses | patients withdrawn due to disease progression ([2]; of 77 enrolled (68%), at study completion): 52 patients | Ki [3]: 1.5 nM | Ki [4]: 0.066 nM | mean variability (CV%) in exposure, AUC(0–24) [5, 9]: 37% | mean variability (CV%) in exposure, Cmax [5, 9]: 62% | Tmax ([5]; Tmax, majority): 2 to 4 h | Tmax ([5]; median time to maximal concentration (Tmax)): 3 to 8 h | time to reach steady-state ([6]; continuous qd dosing): approximately 14 days | concentration at 24 h ([6]; human, plasma, oral, 20 mg, C24, repeat dose 20 mg once daily (n = 1), day 8): 42.1 ng/mL | Cmax ([6]; human, plasma, oral, 20 mg, Cmax, repeat dose 20 mg once daily (n = 1), day 8): 90.3 ng/mL | Tmax ([6]; human, plasma, oral, 20 mg, Tmax, repeat dose 20 mg once daily (n = 1), day 8): 3 h | Tmax ([6]; human, plasma, oral, median Tmax, repeat dose, generally): 2 to 4 h | CV% in exposure, AUC(0–24) [6, 10]: 52% | CV% in exposure, Cmax [6, 10]: 50% | insulin levels following a standardized meal, day 15 compared with screening ([7]; 5 patients with matched insulin samples, cycle 1 day 15): Three of the five patients had two-fold greater insulin levels | association of decreased 1,5-AG with GSK2141795 concentrations ([7]; screening vs steady state, linear regression): this association was not consistent across the study or across tumor types
